“Also recorded” adds a separate entry of the source.
Columns and labels:
BLM helicase = BLM helicase (Homo sapiens, UniProt P54132); assay: gel-based BLM DNA unwinding assay; format: biochemical; details: for IC50 (BLM): gel-based BLM DNA unwinding assay
[1] = kinetic aqueous solubility; format: physicochemical; details: aqueous/DMSO solubility compared with other analogs
How it was run: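 Kinetic aqueous solubility in PBS buffer, pH 7.4. It was measured by chemiluminescent nitrogen detection (CLND) at an outside laboratory and in-house by UV-Vis detection.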

BLM ATPase activity = BLM ATPase activity (Homo sapiens, UniProt P54132); assay: BLM ATPase kinetic analysis; format: biochemical
Sequence of BLM ATPase activity (P54132 whole entry): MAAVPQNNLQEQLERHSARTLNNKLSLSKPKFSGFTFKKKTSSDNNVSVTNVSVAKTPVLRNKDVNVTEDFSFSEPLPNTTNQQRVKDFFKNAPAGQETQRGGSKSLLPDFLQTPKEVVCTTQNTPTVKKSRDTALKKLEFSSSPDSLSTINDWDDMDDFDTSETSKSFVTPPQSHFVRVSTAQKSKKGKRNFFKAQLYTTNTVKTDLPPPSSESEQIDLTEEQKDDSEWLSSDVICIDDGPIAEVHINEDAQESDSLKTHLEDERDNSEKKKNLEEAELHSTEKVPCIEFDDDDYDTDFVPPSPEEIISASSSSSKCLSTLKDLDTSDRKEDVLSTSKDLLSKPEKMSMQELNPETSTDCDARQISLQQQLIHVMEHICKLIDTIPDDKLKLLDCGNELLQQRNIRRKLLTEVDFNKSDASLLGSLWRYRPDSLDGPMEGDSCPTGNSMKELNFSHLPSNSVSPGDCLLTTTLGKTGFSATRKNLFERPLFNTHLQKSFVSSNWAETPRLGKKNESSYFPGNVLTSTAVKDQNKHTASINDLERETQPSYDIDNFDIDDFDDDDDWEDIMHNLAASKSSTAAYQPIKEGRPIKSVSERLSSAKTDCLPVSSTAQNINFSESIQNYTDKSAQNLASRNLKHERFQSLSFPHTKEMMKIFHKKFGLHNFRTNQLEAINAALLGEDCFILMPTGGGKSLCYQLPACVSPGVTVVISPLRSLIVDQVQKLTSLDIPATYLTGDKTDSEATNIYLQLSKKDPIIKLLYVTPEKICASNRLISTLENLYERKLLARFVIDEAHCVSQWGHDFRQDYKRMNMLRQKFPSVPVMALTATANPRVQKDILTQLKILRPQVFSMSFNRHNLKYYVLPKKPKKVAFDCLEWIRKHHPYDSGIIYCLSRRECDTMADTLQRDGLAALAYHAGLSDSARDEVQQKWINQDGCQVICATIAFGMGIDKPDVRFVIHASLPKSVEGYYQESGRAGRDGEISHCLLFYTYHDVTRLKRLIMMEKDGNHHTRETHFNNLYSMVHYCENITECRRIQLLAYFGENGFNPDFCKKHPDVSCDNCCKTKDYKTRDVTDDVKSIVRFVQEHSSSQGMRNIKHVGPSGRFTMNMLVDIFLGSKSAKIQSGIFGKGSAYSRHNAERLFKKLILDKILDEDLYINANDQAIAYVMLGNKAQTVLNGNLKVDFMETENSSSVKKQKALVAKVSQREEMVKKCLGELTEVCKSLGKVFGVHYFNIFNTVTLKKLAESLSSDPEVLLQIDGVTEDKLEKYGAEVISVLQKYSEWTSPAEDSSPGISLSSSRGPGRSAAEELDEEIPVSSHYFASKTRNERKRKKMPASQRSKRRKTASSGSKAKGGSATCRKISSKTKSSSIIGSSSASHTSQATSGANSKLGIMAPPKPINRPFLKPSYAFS
How it was run: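 Michaelis–Menten analysis of BLM ATPase activity with and without test compound, replotted as a Lineweaver–Burk double-reciprocal plot. Each point is the mean ± SD of quadruplicate determinations, and the data shown represent three independent experiments.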

WRN = WRN (Homo sapiens, UniProt Q14191); assay: gel-based DNA unwinding assay, WRN; format: biochemical; details: from gel-based IC50 values
Sequence of WRN (Q14191 whole entry): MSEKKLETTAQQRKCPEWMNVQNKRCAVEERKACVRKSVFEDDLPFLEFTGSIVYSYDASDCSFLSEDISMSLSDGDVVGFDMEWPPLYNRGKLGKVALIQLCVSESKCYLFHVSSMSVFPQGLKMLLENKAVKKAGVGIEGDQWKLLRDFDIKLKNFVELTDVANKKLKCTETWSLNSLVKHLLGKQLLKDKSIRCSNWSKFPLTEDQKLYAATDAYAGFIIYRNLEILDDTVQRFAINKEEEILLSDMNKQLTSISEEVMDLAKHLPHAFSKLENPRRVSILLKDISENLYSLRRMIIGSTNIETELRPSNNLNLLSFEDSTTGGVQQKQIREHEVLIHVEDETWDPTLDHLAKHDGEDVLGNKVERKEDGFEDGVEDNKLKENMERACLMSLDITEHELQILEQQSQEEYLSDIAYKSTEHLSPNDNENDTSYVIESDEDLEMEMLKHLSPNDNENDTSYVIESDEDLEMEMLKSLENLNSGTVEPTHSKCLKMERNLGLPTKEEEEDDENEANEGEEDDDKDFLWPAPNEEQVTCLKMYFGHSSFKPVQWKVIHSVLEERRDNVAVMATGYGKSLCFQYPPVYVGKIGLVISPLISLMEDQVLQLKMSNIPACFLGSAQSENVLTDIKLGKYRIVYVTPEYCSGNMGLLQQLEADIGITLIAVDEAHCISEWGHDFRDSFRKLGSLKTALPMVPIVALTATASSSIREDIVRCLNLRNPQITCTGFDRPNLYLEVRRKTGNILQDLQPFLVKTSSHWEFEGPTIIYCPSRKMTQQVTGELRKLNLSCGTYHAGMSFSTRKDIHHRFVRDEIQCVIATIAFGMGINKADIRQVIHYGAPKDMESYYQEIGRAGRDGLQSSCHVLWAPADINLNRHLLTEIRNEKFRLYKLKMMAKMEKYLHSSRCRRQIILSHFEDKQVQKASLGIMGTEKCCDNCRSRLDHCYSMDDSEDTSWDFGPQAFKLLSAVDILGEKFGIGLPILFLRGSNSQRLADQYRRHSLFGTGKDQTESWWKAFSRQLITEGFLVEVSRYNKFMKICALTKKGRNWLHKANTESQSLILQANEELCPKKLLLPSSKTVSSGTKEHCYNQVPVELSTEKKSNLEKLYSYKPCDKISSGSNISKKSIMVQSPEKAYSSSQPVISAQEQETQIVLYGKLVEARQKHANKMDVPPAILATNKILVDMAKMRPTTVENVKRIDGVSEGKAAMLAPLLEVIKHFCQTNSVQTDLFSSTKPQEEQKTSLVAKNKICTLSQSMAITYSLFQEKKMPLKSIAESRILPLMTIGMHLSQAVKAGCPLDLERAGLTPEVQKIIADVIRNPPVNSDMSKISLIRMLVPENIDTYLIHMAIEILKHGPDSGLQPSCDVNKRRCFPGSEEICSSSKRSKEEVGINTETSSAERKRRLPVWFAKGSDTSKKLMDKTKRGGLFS

[2] = system: PSNF5 cells (BLM-complemented GM08505-derived BS cells); assay: sister chromatid exchange frequency in BLM-complemented cells; format: cell-based, human; details: cells expressing BLM (PSNF5)
[3] = system: PSNG13 cells (BLM-defective GM08505-derived BS cells); assay: sister chromatid exchange frequency in BLM-defective cells; format: cell-based, human; details: cells lacking BLM (PSNG13)
BLM = BLM (Homo sapiens, UniProt P54132); assay: fluorescence polarization analysis of BLM binding to single-stranded DNA
Sequence of BLM (P54132 whole entry): as the sequence (P54132 whole entry) above

WRN helicase = details: cited from earlier work
BLM-positive cells = details: cited from earlier work
[4] = system: sister chromatid exchanges; details: cited from earlier work

Sequence of BLM helicase (P54132 whole entry): as above

SMILES | IC50 (BLM) (BLM helicase) | further results
N#Cc1cc(NC(=O)Nc2nnc(-c3ccncc3)s2)ccc1Cl [Compound 10] | – | improvement in potency when 3-Cl is replaced with cyano (BLM helicase; relative to compound 1, BLM gel-based IC50): 4 fold; solubility (in words) [1]: noticeably diminished aqueous/DMSO solubility; also recorded: diminished solubility compared with 33
O=C(Nc1ccc(Cl)c(Cl)c1)Nc1nnc(-c2ccncc2)o1 [Compound 6d] | loss of activity | –
CN(C(=O)Nc1ccc2ccccc2c1)c1nnc(-c2ccncc2)s1 [Compound 7h] | complete loss of activity | –
O=C(Nc1ccc(Cl)c(Cl)c1)Nc1ccc(-c2ccncc2)s1 [Compound 6a] | loss of activity | –
O=C(Nc1ccc(Cl)c(Cl)c1)Nc1nnc(-c2ccccc2)s1 [Compound 4a] | inactivity | –
O=C(Nc1ccccc1)Nc1nnc(-c2ccncc2)s1 [Compound 9] | drastic loss in activity | –
O=S(=O)(Cc1ccc(Cl)c(Cl)c1)Nc1nnc(-c2ccncc2)s1 [Compound 7e] | weakly active or inactive | –
N#Cc1cc(NC(=O)Nc2nnc(-c3ccncc3)s2)ccc1-c1cn[nH]c1 [Compound 33] | comparable activity to the probe compound | mode of BLM inhibition (BLM ATPase activity; Lineweaver-Burk double reciprocal plot): non-ATP competitive BLM inhibitor; effect on apparent Km of BLM ATPase activity (BLM ATPase activity; single-stranded oligonucleotide as DNA effector): does not affect the apparent Km value; selectivity for BLM over WRN (WRN): greater than 6 fold; induction of SCEs [2]: significant and dose-dependent induction of SCEs; induction of SCEs [3]: no further increase in SCEs; displacement of DNA binding to BLM versus related DNA helicases (BLM): selective displacement of DNA binding to BLM over related DNA helicases; inhibition of BLM binding to single-stranded DNA (BLM): dose-dependent inhibition
O=C(Nc1nnc(-c2ccncc2)s1)Oc1ccc2ccccc2c1 [Compound 7d] | weakly active or inactive | –
N#Cc1ccc(NC(=O)Nc2nnc(-c3ccncc3)s2)cc1Br [Compound 24] | – | solubility (in words) [1]: noticeably diminished aqueous/DMSO solubility
O=C(Nc1ccc(Cl)cc1)Nc1nnc(-c2ccncc2)s1 [Compound 8] | drastic loss in activity | –
N=C(Nc1ccc(Cl)c(Cl)c1)Nc1nnc(-c2ccncc2)s1 [Compound 7b] | weakly active or inactive | –
CCCOCN1C(=O)C=CC1=O [NSC19630] | – | WRN helicase inhibition (WRN helicase): small molecule inhibitor of WRN helicase
O=C(Nc1ccc(F)c(C(F)(F)F)c1)Nc1nnc(-c2ccncc2)s1 [ML216] | – | antiproliferative activity (BLM-positive cells): selective antiproliferative activity in BLM-positive cells; induction of sister chromatid exchanges [4]: induce sister chromatid exchanges
N#Cc1cc(NC(=O)Nc2nnc(-c3ccncc3)s2)ccc1-c1ccc[nH]1 [Compound 36] | good activity | –
O=c1c(Nc2ccc(Cl)c(Cl)c2)c(Nc2nnc(-c3ccncc3)s2)c1=O [Compound 7g] | – | solubility (in words) [1]: not improved over (1)
O=C(Nc1ccc(Cl)c(Cl)c1)Nc1nnc(-c2ccccn2)s1 [Compound 4b] | inactivity | –
N#C/N=C(/Nc1ccc(F)c(C(F)(F)F)c1)Nc1nnc(-c2ccncc2)s1 [Compound 7f] | weakly active or inactive | –
N#Cc1cc(NC(=O)Nc2nnc(-c3ccncc3)s2)ccc1Br [Compound 23] | – | solubility (in words) [1]: noticeably diminished aqueous/DMSO solubility
O=C(Nc1ccc(-n2ccnc2)c(F)c1)Nc1nnc(-c2ccncc2)s1 [Compound 35] | good activity | –
O=C(Nc1ccc(Cl)c(Cl)c1)Nc1ncc(-c2ccncc2)s1 [Compound 6c] | completely inactive | –
O=C(Cc1ccc2ccccc2c1)Nc1nnc(-c2ccncc2)s1 [Compound 7c] | weakly active or inactive | –
